High-throughput results: PubChem, several laboratories
AP ELISA ortho: alternative pathway complement inhibition, orthogonal assay | Human serum alternative complement pathway, LPS-coated ELISA, C3 deposition; tested in compound mixtures | inhibition, % at 5 µM | 62,000 tested, 0.08% active | AID 1235;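 active = inhibition above 30% in each of the two pooled mixtures holding the compound, so the lower value exceeds 30%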
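Medium: diluted human serum in Mg2+-EGTA GVB++. Assay system: human serum complement alternative pathway, C3 deposition onto LPS. Also added: Plate-bound LPS. Technique: Anti-C3 ELISA, OD 450 nm. Measure: percent inhibition. Incubation: 1 h at 37 °C. Dosing: 5 µM each compound, pools of ten, 50 µM per pool.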
M1 agonist: M1 muscarinic receptor agonism; CHO-M1 cells, Fluo-4 calcium fluorescence, agonist mode; stronger effect = higher value; B-score at 10 µM; 64,000 tested, 3% active; AID 626;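 active = fluorescence rise, raw or as B-score row- and column-corrected plate score, outside the 99.7% band of its plate's samples, either direction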
E coli WT exp: growth inhibitors of E. coli BW25113 wild type. 98,000 tested, 0.15% active. growth inhibition, % at 100 µM. OD600 absorbance;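 active = growth inhibition above about 50% at one test dose, limit read from the data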;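 also: growth measured after 20 h incubation at 37 °C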
tolC growth inh: growth inhibitors of E. coli BW25113 tolC mutant; OD615; growth inhibition, % at 10 µM (by protocol); 65,000 tested, 2.2% active;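 active = growth inhibition at or above a cutoff equal to the mean over every tested compound plus 3 SD, cut at about 60% in these data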;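 also: growth measured after 20 h incubation at 37 °C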
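Assay system: tolC-deleted E. coli BW25113. Medium: kanamycin-containing LB broth (50 µg/mL). Dosing: 10 µM final, single dose. Timing: bacterial growth with compound for 20 h at 37 °C. Detection: A615 absorbance measurement. Read-out basis: growth inhibition in percent.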
M1 antagonist: blocks the rat M1 muscarinic receptor response to acetylcholine. CHO-M1 cells, Fluo-4 calcium, ACh EC80 antagonist mode; stronger effect = lower value. B-score at 10 µM. AID 628. 64,000 tested, 3.4% active. P08482;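 active = calcium fluorescence response, raw or row-and-column corrected B-score, differing from the plate sample mean either way at a set confidence level, mostly lower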
Target sequence (P08482 whole entry, looked up): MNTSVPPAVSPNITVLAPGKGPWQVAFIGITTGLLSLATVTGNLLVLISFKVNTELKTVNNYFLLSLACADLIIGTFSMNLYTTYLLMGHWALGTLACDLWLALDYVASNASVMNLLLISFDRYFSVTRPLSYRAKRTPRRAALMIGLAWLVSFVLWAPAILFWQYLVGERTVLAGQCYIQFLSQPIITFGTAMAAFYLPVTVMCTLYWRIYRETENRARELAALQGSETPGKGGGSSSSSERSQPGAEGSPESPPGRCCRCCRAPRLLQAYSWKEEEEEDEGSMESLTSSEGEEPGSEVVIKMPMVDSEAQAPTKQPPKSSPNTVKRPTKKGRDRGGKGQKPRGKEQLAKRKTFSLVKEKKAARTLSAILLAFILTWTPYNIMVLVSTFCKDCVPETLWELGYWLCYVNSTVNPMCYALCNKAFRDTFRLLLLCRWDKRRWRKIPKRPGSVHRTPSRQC
WNV protease inh: blocks West Nile virus NS2B-NS3 protease activity; WNV NS2B-NS3 protease, fluorogenic substrate Ex360/Em465; stronger effect = lower value; z-score (test concentration not listed); 65,000 tested, 0.18% active; AID 577; in the data active = z-score below about -3
M1 antag conf: confirmation of rat M1 muscarinic receptor antagonists | shares compounds with M1 antagonist | CHO-M1 cells, Fluo-4 calcium, ACh EC80 antagonism; stronger effect = lower value | calcium response (max-min fluorescence) at 10 µM | 1,700 tested, 43% active | AID 677;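 active = calcium response below the same-plate mean of wells given acetylcholine alone at its 80%-effect dose, minus 3 SD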
mGluR4 antag: mGluR4 (human) activity, M1 antagonist secondary assay | shares compounds with M1 antagonist | CHO-mGluR4 calcium flux, Fluo-4 fluorescence, glutamate EC80; stronger effect = lower value | fluorescence response (max-min) at 10 µM | 1,700 tested, 0.9% active;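 active = fluorescence response below the plate's average for near-maximal glutamate wells, less 3 SD of those wells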;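 also: raw unnormalized fluorescence span taken in the window right after glutamate addition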
A number is an active result; – = inactive; · = not tested or not shown. Hits are enriched below; roughly 5.2% of the tested compounds scored in any of these assays.

SMILES | AP ELISA ortho | M1 agonist | E coli WT exp | tolC growth inh | M1 antagonist | WNV protease inh | M1 antag conf | mGluR4 antag
O=C(O)CCC(=O)Nc1ccc(S(=O)(=O)Nc2nccs2)cc1 | – | – | · | – | -11 | – | – | –
O=C(CCCn1c(=O)c2sccc2n(Cc2ccc(F)cc2)c1=O)NCc1ccco1 | – | – | – | – | – | – | · | ·
Cn1c(-c2ccc(F)cc2)cnc1NCc1ccc(F)cc1 | · | · | – | · | · | · | · | ·
Cc1ccc(S(=O)(=O)c2cc3c(=O)n4cccc(C)c4nc3n(Cc3ccco3)c2=N)cc1C | – | – | · | – | – | – | · | ·
CCN1CCN(c2cc(C)c3cc(NC(=O)Cc4ccccc4OC)ccc3n2)CC1 | · | · | – | · | · | · | · | ·
CCCCN1C(=O)C2ON(c3ccccc3C)C(c3ccco3)C2C1=O (stereo not given) | – | – | – | 61 | -0.94 | – | 532 | –
CC(C)N(C(=O)NC(=O)NCC1CCCO1)S(C)(=O)=O (stereo not given) | – | – | – | – | – | – | · | ·
O=C(Nc1ccccc1C(=O)NCc1ccco1)NC1CCCCC1 | – | – | – | – | -3.1 | – | – | –
Cc1csc(NC(=O)CSc2nnc(-c3ccncc3)o2)n1 | – | – | – | – | – | – | · | ·
CCN1CCN(c2cc(C)c3cc(NC(=O)c4cncc(Br)c4)ccc3n2)CC1 | – | – | – | – | -5.01 | – | 250 | –
CN(CCCn1c(=S)[nH]c2ncccc2c1=O)Cc1ccccc1 | – | – | – | – | -3.3 | – | – | –
COc1ccc(S(=O)(=O)NCc2ccccn2)cc1Cl | – | – | – | – | – | – | · | ·
CCN1CCN(Cc2ccc(NC(=O)CC3Oc4ccc(C)cc4NC3=O)cc2)CC1 (stereo not given) | – | – | – | – | -3.86 | – | 335 | –
CCCCc1cc(=O)oc2c(CN3CCCC3)c(O)ccc12 | · | – | – | – | -2.3 | – | – | –
COCC(C)NC(=O)C1CC(c2cccc(Br)c2)=NO1 (stereo not given) | – | – | – | – | – | – | · | ·
CN1CCN(c2ccc(NC(=O)c3cccc(OCc4ccccc4)c3)cc2)CC1 | – | – | – | – | -5.29 | – | 304 | –
CC1CCCN(CC(=O)Nc2ccc(S(=O)(=O)N3CCCCCC3)cc2)C1 (stereo not given) | – | – | – | – | -2.1 | – | 375 | –
Cc1cc(C)nc(NS(=O)(=O)c2ccc(NC(=O)CCCN3C(=O)c4ccccc4C3=O)cc2)n1 | – | – | · | – | – | – | · | ·
CCCCCCC1C(C#N)=C(N)OC2=C1C(=O)CCC2 (stereo not given) | – | – | – | – | -2.3 | – | 434 | –
CCOc1ccccc1-c1nc(-c2ccc(C)nc2OC)no1 | – | – | – | – | -0.78 | – | – | –
COc1ccc(NC(=O)C2CCCCN2CC(=O)OCc2ccccc2)cc1OC (stereo not given) | – | – | – | – | -2.7 | – | – | –
O=C(Nc1ccccc1C(=O)NCc1ccco1)c1ccco1 | – | – | – | – | – | – | · | ·
Cc1ccc2ccc(S(=O)(=O)n3nc(C)cc3C)cc2c1 | – | – | – | 77.9 | -1.97 | – | 443 | –
Cc1ccc(C)c(S(=O)(=O)C(C#N)c2nc3ccccc3nc2N2CCCC2)c1 (stereo not given) | – | – | – | – | – | – | · | ·
Cc1occc1C(=O)NNC(=S)Nc1cccc([N+](=O)[O-])c1 | · | · | – | · | · | · | · | ·
SMILES | AP ELISA ortho | M1 agonist | E coli WT exp | tolC growth inh | M1 antagonist | WNV protease inh | M1 antag conf | mGluR4 antag
CCOC(=O)C1=C(C)NC2=C(C(=O)CCC2)C1c1ccc(N(C)C)cc1 (stereo not given) | – | – | – | – | -4.3 | – | 350 | –
Cc1ccc2nc(NC3=NCN(Cc4ccco4)CN3)nc(C)c2c1 | – | – | · | – | -2.9 | – | – | –
O=C(c1ccco1)N1CCN(S(=O)(=O)c2ccc(S(=O)(=O)NC3CCCCC3)cc2)CC1 | – | – | – | – | – | – | · | ·
CC(=O)c1coc2ccc(OCC(=O)O)cc12 | – | – | – | – | – | – | · | ·
CCn1c(C)nc2cc(C(=O)NNS(=O)(=O)c3c(C)c(C)cc(C)c3C)ccc21 | · | · | – | · | · | · | · | ·
Cc1cc(NC(=O)Cn2nnc3sc4c(c3c2=O)CCCC4)no1 | – | – | – | – | -5.01 | – | – | –
CCOc1ccc(S(=O)(=O)n2nnc3ccccc32)cc1C(C)C | – | – | – | – | – | – | · | ·
CCc1ccc2nc(NC3=NCN(CCCN4CCOCC4)CN3)nc(C)c2c1 | – | – | · | – | -3.7 | – | 344 | –
COC(=O)c1ccccc1NC(=O)NCC1CCCO1 (stereo not given) | – | – | – | – | -1.9 | – | – | –
O=[N+]([O-])c1ccc2nccn2c1 | · | · | – | · | · | · | · | ·
CCOc1ccc(CN2CCNC(=O)C2CC(=O)OC)cc1 (stereo not given) | – | – | – | – | -2.87 | – | – | –
Cc1ccc2c(c1)NC(=O)C(CC(=O)NCCN(CC(C)C)CC(C)C)O2 (stereo not given) | – | – | – | – | -5.63 | – | 305 | –
CC(=O)Nc1nc(C(=O)Nc2c(C)n[nH]c2C)cs1 | – | – | – | – | -2.87 | – | – | –
